Source: PubChem (The Scripps Research Institute Molecular Screening Center)
The list is not random: actives were taken first. Their share in the collection is about 1.6%.
MBD2 DNA inh: blocks human MBD2 binding to methylated DNA | Q9UBB5 | AID 686964 | hit rate 0.31% among 370,000 | TR-FRET, MBD2 binding to methylated oligonucleotide | inhibition, % at 4.4 µM; in the data active = inhibition above about 13%
LEDGF integ inh: blocks HIV-1 LEDGF/p75-dependent DNA integration. TR-FRET IN-LEDGF/p75 DNA integration, Eu/Cy5. hit rate 0.64% among 370,000. AID 743269. inhibition, % at 3.7 µM;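 active = inhibition above the screen-wide mean plus 3 SD, cut at about 13% in these data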;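 also: signal is the Cy5 over europium emission ratio at 671 and 618 nm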
TDP2 inh: TDP2 (human) inhibition, absorbance primary screen; O95551; recombinant TDP2, T5PNP hydrolysis, p-nitrophenol absorbance 415 nm; hit rate 0.34% among 370,000; inhibition, % at 12.8 µM; AID 720702;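 active = inhibition above the mean of all tested compounds plus 3 SD, set per campaign, cut at about 25% in these data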
Target sequence (O95551 whole entry, looked up): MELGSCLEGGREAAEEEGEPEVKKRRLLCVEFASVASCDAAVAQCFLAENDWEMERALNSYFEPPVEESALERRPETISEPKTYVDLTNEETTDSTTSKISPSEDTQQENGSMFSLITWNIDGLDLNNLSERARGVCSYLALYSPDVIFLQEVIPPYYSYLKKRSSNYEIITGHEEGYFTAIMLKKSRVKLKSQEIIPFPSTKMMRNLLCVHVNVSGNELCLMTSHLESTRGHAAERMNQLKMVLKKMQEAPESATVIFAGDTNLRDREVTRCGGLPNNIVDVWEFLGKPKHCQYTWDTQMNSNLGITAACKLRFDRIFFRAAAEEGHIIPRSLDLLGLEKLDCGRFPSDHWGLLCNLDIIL
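System – recombinant human TDP2 · Quantity – TDP2 enzyme at 120 nM final · Doses – single concentration, 12.8 µM nominal, with 1% DMSO · Incubation – 2 h at 37 °C · Measured by – epi absorbance of p-nitrophenol freed from T5PNP by hydrolysis · Read-out – % inhibition relative to enzyme-containing and enzyme-free wells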
UHRF1 MBD2 ctr: human UHRF1 methylated DNA binding inhibitors; Q96T88; UHRF1 binding to methylated oligo, TR-FRET; inhibition, % at 4.4 µM; hit rate 0.75% among 370,000; in the data active = inhibition above about 21%;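 also: UHRF1 SRA domain binding a hemimethylated CpG hairpin DNA probe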
IN multimer up: HIV-1 integrase multimerization activation, counter-screen | TR-FRET HIV-1 integrase multimerization, biochemical | shares compounds with LEDGF integ inh | hit rate 17% among 2,000 | activation, % at 7.7 µM; in the data active = activation above about 8.9%
TRFRET interf: optically interferes with TR-FRET readout in LEDGF counter-screen. TR-FRET optical interference counterscreen, HIV-1 IN multimerization. 2,000 tested, under 10 active. inhibition, % at 7.7 µM. shares compounds with LEDGF integ inh;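 active = inhibition above the mean over all tested compounds plus 3 SD, which no compound reached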
IN-LEDGF confirm: LEDGF/p75-dependent HIV-1 integration inhibition, confirmation. shares compounds with LEDGF integ inh. TR-FRET LEDGF/p75-dependent HIV-1 integration, biochemical. inhibition, % at 3.7 µM. hit rate 36% among 2,000. AID 1053136; in the data active = inhibition above about 14%
Numbers stand for hits; n = inactive; x = not tested or not shown.

SMILES | MBD2 DNA inh | LEDGF integ inh | TDP2 inh | UHRF1 MBD2 ctr | IN multimer up | TRFRET interf | IN-LEDGF confirm
O=C(O)CCCN1C(=O)/C(=C\c2ccco2)SC1=S | n | 35 | n | 52 | n | n | 40
Cc1ccccc1NC(=O)OC1CCC12CCC(c1ccccc1)CC2 (configuration not stated) | n | n | n | n | x | x | x
CC(=O)c1c(C)[nH]c(C(=O)Nc2ccccc2C)c1C | n | n | n | n | x | x | x
CC(C)Oc1ccc(C(=O)Nc2ccc(NC(=O)c3ccco3)c(Cl)c2)cc1 | n | n | n | n | x | x | x
O=c1c2c([N+](=O)[O-])cc([N+](=O)[O-])cc2nc2ccccn12 | n | 25 | n | n | n | n | 19
O=S(=O)(c1sccc1Br)n1c(CN2CCOCC2)nc2ccccc21 | n | n | n | n | x | x | x
O=C(OCC(=O)N1CCCc2ccccc21)c1ccc(Br)o1 | n | n | n | n | x | x | x
COc1ccc(CNS(=O)(=O)c2cc(-c3cc(C)no3)ccc2C)cc1OC | n | n | n | n | x | x | x
O=C(CSc1nnc(COc2ccccc2)n1Cc1ccco1)Nc1ccc(OCc2ccccc2)cc1 | n | n | n | n | x | x | x
CC(C)CC1=NN2C(=N)/C(=C\c3coc4ccccc4c3=O)C(=O)N=C2S1 | n | 26 | n | n | n | n | 23
CCOC(=O)C1CCCN(C(=O)c2cc(C(C)(C)C)nn2C)CC1 (configuration not stated) | n | n | n | n | x | x | x
O=C1NC(c2cccc(Br)c2)=N/C1=C\c1ccco1 | n | 21 | n | n | n | n | n
O=C1CSc2ccc(C(=O)N3CCCC(C(=O)N4CCCN(Cc5ccccc5)CC4)C3)cc2N1 (configuration not stated) | n | n | n | n | x | x | x
C/C=C(\C)CN1CCN(c2ccccc2)CC1 | n | 27 | n | n | n | n | n
Cc1cc(C(=O)COC(=O)c2ccc[nH]c2=O)c(C)n1-c1ccccc1F | n | n | n | n | x | x | x
COc1ccc(-n2c(SCC(=O)NNC(=S)Nc3ccccc3)nc3ccccc3c2=O)cc1 | n | n | n | n | x | x | x
COc1ccc(-c2cc3ncc(C(C)=O)c(C)n3n2)cc1 | n | 25 | n | n | n | n | n
O=c1c2ccccc2nc2n1CCC2 | n | 15 | n | n | n | n | 34
Oc1cc(O)cc(C=Cc2ccc(O)c(O)c2)c1 | n | 51.5 | n | n | 43.1 | n | 42.0
O=[N+]([O-])c1ccc2c(c1)CCCO[C@]21O[C@H](CCO)C[C@H](O)[C@H]1O | n | n | n | n | x | x | x
C/C=C(\C)CN1CCCC(CO)(Cc2ccccc2)C1 (configuration not stated) | n | 14 | n | n | n | n | n
Cc1nn(Cc2ccc(F)cc2)c(C)c1NC(=O)c1noc2c1CCCCC2 | n | 40 | n | n | n | n | n
CCOc1ccc(NC(=O)CC(NC(C)=O)c2ccccc2)cc1S(=O)(=O)N1CCCC1 (configuration not stated) | n | 14.0 | n | n | n | n | n
COc1ccc(C(=O)N2CCC(C(=O)c3ccc(F)cc3)CC2)cc1 | n | 80.1 | n | n | n | n | n
Cc1cccc[n+]1CCCCCCCCCC[n+]1ccccc1C | n | 21.3 | n | n | n | n | n
C/C(=N\NS(=O)(=O)c1ccc(Br)cc1)c1ccncc1 | n | n | n | n | x | x | x
CC(=O)N1CCN(c2ccc(NCc3ccco3)cc2)CC1 | n | 21.4 | n | n | n | n | n
O=C(c1ccccc1)c1ccc2nc(-c3ccco3)c(-c3ccco3)nc2c1 | n | 18 | n | n | n | n | 35
COc1ccc(NC(=O)CN2CCC(NC(=O)C3CCCCC3)CC2)c([N+](=O)[O-])c1 | n | 18 | n | n | n | n | n
O=C(Nc1c(-c2ccccc2)[nH][nH]c1=O)c1cnccn1 | n | n | n | n | x | x | x
